Data set [1] relates to L3.6pl. The data set is described as follows: Effect on polyamine level in human L3.6PL cells assessed as decrease in intracellular spermine level at 2 to 7 uM measured after 72 hrs in presence of amine oxidase suppressor aminoguanidine by LCMS analysis. The format is functional, cell-based. Particulars: in the assay text read “by N-dansylation and HPLC analysis” for “by LCMS analysis”. In outline: (§1)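 L3.6pl cells, 50,000 cells/mL in 10 mL per Petri dish with 1 mM aminoguanidine, plated overnight. Dosed with compound at 2, 5 or 7 μM from PBS stocks, then 72 h at 37°C. Intracellular polyamines measured by N-dansylation and HPLC, in duplicate, as nmol/mg protein against a parallel untreated control.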

In data set [2] the target is Large neutral amino acids transporter small subunit 1 (Homo sapiens) (UniProt Q01650). Briefly: Induction of LAT1-mediated polyamine efflux in human L3.6PL cells assessed as increase in [3H]leucine efflux at 60 uM measured after 30 mins at 37 degC in presence of LAT1 inhibitor JPH-203 by scintillation counting method. The format is cell-based.
Chain of Large neutral amino acids transporter small subunit 1 (Homo sapiens) (Q01650 whole entry): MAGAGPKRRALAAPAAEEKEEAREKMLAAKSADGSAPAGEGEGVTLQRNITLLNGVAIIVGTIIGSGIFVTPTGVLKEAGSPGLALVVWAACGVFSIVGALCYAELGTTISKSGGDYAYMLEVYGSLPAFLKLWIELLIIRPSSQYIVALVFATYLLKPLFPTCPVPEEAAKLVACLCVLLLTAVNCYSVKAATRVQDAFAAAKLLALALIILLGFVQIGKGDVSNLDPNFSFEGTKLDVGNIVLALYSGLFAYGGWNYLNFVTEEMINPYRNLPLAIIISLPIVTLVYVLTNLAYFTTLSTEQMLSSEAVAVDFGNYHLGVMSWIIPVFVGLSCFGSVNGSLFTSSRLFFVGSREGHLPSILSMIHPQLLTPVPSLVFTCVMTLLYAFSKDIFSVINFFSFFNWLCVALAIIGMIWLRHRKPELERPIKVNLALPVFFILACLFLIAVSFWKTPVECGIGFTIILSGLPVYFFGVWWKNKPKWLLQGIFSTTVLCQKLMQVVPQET
The test system of data set [3] is CHO-K1. The data set is described as follows: Inhibition of polyamine transporter in CHOK1 cells assessed as rescue of 2.4 uM N-(anthracenylmethyl) homospermidine-induced toxicity by measuring cell growth at 7 uM measured after 48 hrs in presence of amine oxidase suppressor aminoguanidine by MTS assay (reference value: 23%). The format is cell-based. Details: scale not given: the % may be the effect or the level left. As to conditions: Cricetulus griseus. In short, it runs like this:
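CHO K1 cells (1000 cells/well, aminoguanidine 1 mM preincubation) were given a toxic Ant-44 dose (2.4 μM) with candidate compound at 5 or 7 μM. Cells were incubated 48 h at 37°C, and relative growth versus untreated control was read by MTS.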

For data set [4], the system named is CHO-K1. Briefly: Inhibition of polyamine transporter in DFMO-treated CHOK1 cells assessed as prevention of spermidine entry into cells by measuring rescue of DFMO-induced reduction in cell growth at 1 to 6 uM measured after 48 hrs in presence of amine oxidase suppressor aminoguanidine by MTS assay. Particulars: Cricetulus griseus. It is filed as cell-based. In outline:
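CHO K1 cells (1000 cells/well) were pre-incubated 24 h with 1 mM aminoguanidine. They were then given fixed DFMO (4.2 mM) and spermidine (1 μM) plus increasing compound doses for 48 h at 37°C. EC50 is the concentration bringing MTS relative growth halfway between the DFMO+Spd and DFMO-only controls. Runs were done twice in triplicate, with SD.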

Data set [5] deals with L3.6pl. The data set is described as follows: Effect on polyamine level in human L3.6PL cells assessed as change in putrescine level at 2 to 7 uM measured after 72 hrs in presence of amine oxidase suppressor aminoguanidine by LCMS analysis. It is filed as functional, cell-based. As to conditions: in the assay text read “by N-dansylation and HPLC analysis” for “by LCMS analysis”. In outline:
as §1

For data set [6], the system named is CHO-MG. Briefly: Induction of polyamine efflux in aminoguanidine pretreated CHO-MG cells assessed as reduction in cell viability measured after 72 hrs in presence of spermine by MTS assay. It is filed as ADME, cell-based, Cricetulus griseus. Particulars: chinese hamster.
Data set [7] has as its target Large neutral amino acids transporter small subunit 1 (Homo sapiens) (UniProt Q01650). Briefly: Inhibition of LAT1-mediated amino acid transport in human L3.6PL cells assessed as reduction in intracellular methionine level measured after 72 hrs by LCMS analysis. The format is cell-based. In outline: (§2)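 L3.6pl cells (50,000 cells/mL, 10 mL, 1 mM aminoguanidine) were seeded in poly-lysine-treated 9 cm dishes and incubated overnight at 37°C. They were then dosed with compound at 2, 5 or 7 μM from PBS stocks (2, 5, 7 mM) and incubated 72 h. Runs were done in triplicate, with amino acid levels per mg protein.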

In data set [8] the test system is L3.6pl. Briefly: Effect on polyamine level in human L3.6PL cells assessed as arginine level per mg protein in supernatant at 2 uM measured after 72 hrs in presence of amine oxidase suppressor aminoguanidine by LCMS analysis (reference value: 22121 +/- 10585 pmol/mg). The format is functional.
Data set [9] concerns the target Large neutral amino acids transporter small subunit 1 (Homo sapiens) (UniProt Q01650). Briefly: Inhibition of LAT1-mediated amino acid transport in human L3.6PL cells assessed as reduction in intracellular leucine level by measuring leucine level per mg protein in cell lysate at 5 uM measured after 72 hrs by LCMS analysis (reference value: 232 +/- 10 pmol/mg). The format is cell-based. In short, it runs like this: as §2

Data set [10] can be described thus: Toxicity in mouse at 1 mg/kg, ip measured over 24 hrs. The format is organism-based. Particulars: in vivo.
Data set [11] has as its system L3.6pl. The data set is described as follows: Effect on polyamine level in human L3.6PL cells assessed as phenylalanine level per mg protein in supernatant at 5 uM measured after 72 hrs in presence of amine oxidase suppressor aminoguanidine by LCMS analysis (reference value: 14299 +/- 7194 pmol/mg). It is filed as functional.
Data set [12] concerns L3.6pl. Briefly: Effect on polyamine level in human L3.6PL cells assessed as acetyl spermidine level per mg protein in supernatant at 5 uM measured after 72 hrs in presence of amine oxidase suppressor aminoguanidine by LCMS analysis (reference value: 1936 +/- 1365 pmol/mg). It is filed as functional.
For data set [13], the target named is Large neutral amino acids transporter small subunit 1 (Homo sapiens) (UniProt Q01650). The data set is described as follows: Inhibition of LAT1-mediated [3H]-leucine uptake in human L3.6PL cells at 2 to 7 uM preincubated for 24 hrs at 37 degree C followed by HBBS addition and compound washout and measured after 15 mins by scintillation counter method. It is filed as cell-based. In short, it runs like this:
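L3.6pl cells were preincubated with compound for 24 h at 37°C, then washed and placed in HBSS. ³H-leucine uptake was measured over 15 min at 37°C. Unbound label was removed with three cold buffer washes, and counts were normalized to μg protein.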

The target is the same in data set [14]. Briefly: Induction of LAT1-mediated polyamine efflux in human L3.6PL cells assessed as increase in [3H]leucine efflux at 60 uM measured after 30 mins at 37 degC by scintillation counting method. It is filed as cell-based. In short, it runs like this:
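L3.6pl cells preloaded 5 min at 37°C with 3H-leucine and washed three times with cold HBSS. Compound (60 μM) given alone for 30 min at 37°C. Radioactivity of released 3H-leucine counted in the supernatant. Untreated and 100 μM unlabeled leucine lanes set the efflux range.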

Data set [15] deals with L3.6pl. The data set is described as follows: Effect on polyamine level in human L3.6PL cells assessed as spermidine level per mg protein in supernatant at 2 uM measured after 72 hrs in presence of amine oxidase suppressor aminoguanidine by LCMS analysis (reference value: 339 pmol/mg). It is filed as functional.
In data set [16] the test system is CHO-MG. The data set is described as follows: Cytotoxicity against CHO-MG cells assessed as reduction in cell viability after 48 hrs by MTS assay. It is filed as cell-based. Particulars: Cricetulus griseus. In short, it runs like this: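 Cells in RPMI 1640 with 10% FBS, 1% penicillin/streptomycin, 37°C, 5% CO2, with aminoguanidine (1 mM for CHO K1 and CHO-MG, 250 μM for L3.6pl). Plated overnight at 1000 cells/well (CHO lines) or 500 cells/well (L3.6pl). Compound in PBS added, 48 h exposure. Growth read as MTS formazan absorbance at 490 nm. IC50 is the dose giving 50% relative growth versus untreated control. Run twice in triplicate.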

Data set [17] relates to L3.6pl. Briefly: Effect on polyamine level in human L3.6PL cells assessed as methionine level human L3.6PL cells assessed per mg protein in supernatant at 5 uM pretreated with aminoguanidine for 24 hrs followed by compound treatment after 72 hrs by LCMS analysis (reference value: 22834 +/- 1984 pmol/mg). It is filed as functional.
The target in data set [18] is Large neutral amino acids transporter small subunit 1 (Homo sapiens) (UniProt Q01650). The data set is described as follows: Inhibition of LAT1-mediated [3H]-leucine uptake in human L3.6PL cells at 2 to 7 uM preincubated for 24 hrs at 37 degree C followed by HBBS addition and compound washout and subsequent compound dosing measured after 30 mins by scintillation counter method. The format is cell-based. In short, it runs like this: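 L3.6pl cells were preincubated 24 h at 37°C with compound, washed and placed in HBSS. Compound was then added back just before ³H-leucine, followed by a 30 min incubation at 37°C. After cold washes, radioactivity was counted and normalized to μg protein.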

The subject of data set [19] is L3.6pl. The data set is described as follows: Effect on polyamine level in human L3.6PL cells assessed as agmatine level per mg protein in supernatant at 5 uM measured after 72 hrs in presence of amine oxidase suppressor aminoguanidine by LCMS analysis (reference value: 101 pmol/mg). The format is functional.

Calls of active or inactive are those of the source. The rule behind the calls is not given here.

One may read the IC50 as the concentration that inhibits the measured activity by half. Turning to `CC(C)CCN1CCN([C@@H](CNCc2ccccc2)CC2CCCCC2)C[C@@H]1CC(C)C`, the result (in the data set on L3.6pl [1]; in data set [14]) was Active. Further, the result (in data set [2]; with L3.6pl [5]) was inactive. For the same compound, the Activity in the data set with CHO-K1 [3] is 3%; with CHO-MG [6], “Active”; in the data set with L3.6pl [8] it was 18396 pmol/mg; in data set [9], 94 pmol/mg; in data set [10] it was “Non-Toxic”; with L3.6pl [11], 160462 pmol/mg. Also, the Activity was 1706 pmol/mg with L3.6pl [12], 131 pmol/mg in the data set with L3.6pl [15], 64036 pmol/mg with L3.6pl [17] and 485 pmol/mg with L3.6pl [19]. Further, the inhibition result (with CHO-K1 [4]; in data set [13]; in data set [18]) was “inactive” each time. In addition, the inhibition result in data set [7] is “Dose-dependent effect”. In the data set on CHO-MG [16], the 50% inhibitory concentration (IC50) turned out to be 8.93 µM.
